Test results published in ChEMBL document CHEMBL5058577, “EUbOPEN Chemogenomics Library 2 (Multiplex)” (2022).

System: HEK-293T
Assay: Multiplex assay against HEK293T
Assay type: toxicity, cell-based
Conditions: human
Procedure, shortened: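 At seeding, live cells were stained with Hoechst33342, BioTracker Green Microtubule Cytoskeleton Dye, MitoTracker Red and Annexin V Alexa Fluor 680. After compound addition they were imaged on a CQ1 microscope at 37°C and 5% CO2, and CellPathfinder machine-learning gating sorted them into Hoechst high-intensity objects or normal cells, with normal cells further split into healthy, pyknosed or fragmented nuclei and pyknosed cells into mitotic or apoptotic. Tubulin, mitochondrial-mass and membrane-permeability phenotypes are given as per cents of cells with healthy nuclei.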

[1] = 12 h, 1 µM, compound concentration 1 uM, replicate 1
[2] = 12 h, 1 µM, compound concentration 1 uM, replicate 2
[3] = 12 h, 10 µM, compound concentration 10 uM, replicate 1
[4] = 12 h, 10 µM, compound concentration 10 uM, replicate 2
[5] = 24 h, 1 µM, compound concentration 1 uM, replicate 1
[6] = 24 h, 1 µM, compound concentration 1 uM, replicate 2
[7] = 24 h, 10 µM, compound concentration 10 uM, replicate 1
[8] = 24 h, 10 µM, compound concentration 10 uM, replicate 2
[9] = 48 h, 1 µM, compound concentration 1 uM, replicate 1
[10] = 48 h, 1 µM, compound concentration 1 uM, replicate 2
[11] = 48 h, 10 µM, compound concentration 10 uM, replicate 1
[12] = 48 h, 10 µM, compound concentration 10 uM, replicate 2

## COc1c(Nc2ccc(S(C)(=O)=O)nc2C)ncnc1OC1CCN(C(=O)OC(C)C)CC1 [ADP-597]
[1]
  Population Apoptotic (%): 29%
  Population Fragmented Nuclei (%): 5%
  Population Healthy Nuclei (%): 78%
  Population Hoechst High Intensity Objects (%): 6%
  Population Membrane Permeable-Phenotype (%): 0%
  Population Mitochondria Different-Phenotype (%): 47%
  Population Mitotic Cells (%): 70%
  Population Normal (%): 93%
  Population Pyknosed Nuclei (%): 16%
  Population Tubulin-Different-Phenotype (%): 36%
  Total Cell Count: 430
[2]
  Population Apoptotic (%): 38%
  Population Fragmented Nuclei (%): 4%
  Population Healthy Nuclei (%): 80%
  Population Hoechst High Intensity Objects (%): 3%
  Population Mitochondria Different-Phenotype (%): 62%
  Population Mitotic Cells (%): 62%
  Population Normal (%): 96%
  Population Pyknosed Nuclei (%): 14%
  Population Tubulin-Different-Phenotype (%): 25%
  Total Cell Count: 347
[3]
  Population Apoptotic (%): 47%
  Population Fragmented Nuclei (%): 7%
  Population Healthy Nuclei (%): 75%
  Population Hoechst High Intensity Objects (%): 8%
  Population Membrane Permeable-Phenotype (%): 0%
  Population Mitochondria Different-Phenotype (%): 70%
  Population Mitotic Cells (%): 52%
  Population Normal (%): 91%
  Population Pyknosed Nuclei (%): 17%
  Population Tubulin-Different-Phenotype (%): 44%
  Total Cell Count: 302
[4]
  Population Healthy Nuclei (%): 72%
  Population Hoechst High Intensity Objects (%): 25%
  Population Mitochondria Different-Phenotype (%): 71%
  Population Normal (%): 74%
  Population Pyknosed Nuclei (%): 20%
  Population Tubulin-Different-Phenotype (%): 36%
  Total Cell Count: 238
[5]
  Population Apoptotic (%): 23%
  Population Fragmented Nuclei (%): 7%
  Population Healthy Nuclei (%): 81%
  Population Hoechst High Intensity Objects (%): 2%
  Population Membrane Permeable-Phenotype (%): 0%
  Population Mitochondria Different-Phenotype (%): 20%
  Population Mitotic Cells (%): 76%
  Population Normal (%): 97%
  Population Pyknosed Nuclei (%): 11%
  Population Tubulin-Different-Phenotype (%): 16%
  Total Cell Count: 587
[6]
  Population Apoptotic (%): 30%
  Population Fragmented Nuclei (%): 6%
  Population Healthy Nuclei (%): 84%
  Population Hoechst High Intensity Objects (%): 3%
  Population Membrane Permeable-Phenotype (%): 1%
  Population Mitochondria Different-Phenotype (%): 34%
  Population Mitotic Cells (%): 69%
  Population Normal (%): 96%
  Population Pyknosed Nuclei (%): 9%
  Population Tubulin-Different-Phenotype (%): 15%
  Total Cell Count: 447
[7]
  Population Apoptotic (%): 44%
  Population Fragmented Nuclei (%): 9%
  Population Healthy Nuclei (%): 74%
  Population Hoechst High Intensity Objects (%): 7%
  Population Membrane Permeable-Phenotype (%): 0%
  Population Mitochondria Different-Phenotype (%): 58%
  Population Mitotic Cells (%): 55%
  Population Normal (%): 92%
  Population Pyknosed Nuclei (%): 15%
  Population Tubulin-Different-Phenotype (%): 38%
  Total Cell Count: 355
[8]
  Population Apoptotic (%): 63%
  Population Fragmented Nuclei (%): 11%
  Population Healthy Nuclei (%): 71%
  Population Hoechst High Intensity Objects (%): 21%
  Population Mitochondria Different-Phenotype (%): 54%
  Population Mitotic Cells (%): 36%
  Population Normal (%): 78%
  Population Pyknosed Nuclei (%): 17%
  Population Tubulin-Different-Phenotype (%): 25%
  Total Cell Count: 300
[9]
  Population Apoptotic (%): 25%
  Population Fragmented Nuclei (%): 13%
  Population Healthy Nuclei (%): 78%
  Population Hoechst High Intensity Objects (%): 2%
  Population Membrane Permeable-Phenotype (%): 0%
  Population Mitochondria Different-Phenotype (%): 18%
  Population Mitotic Cells (%): 75%
  Population Normal (%): 97%
  Population Pyknosed Nuclei (%): 8%
  Population Tubulin-Different-Phenotype (%): 13%
  Total Cell Count: 924
[10]
  Population Apoptotic (%): 36%
  Population Healthy Nuclei (%): 77%
  Population Hoechst High Intensity Objects (%): 5%
  Population Membrane Permeable-Phenotype (%): 1%
  Population Mitochondria Different-Phenotype (%): 23%
  Population Mitotic Cells (%): 63%
  Population Normal (%): 94%
  Population Pyknosed Nuclei (%): 9%
  Population Tubulin-Different-Phenotype (%): 14%
  Total Cell Count: 590
[11]
  Population Apoptotic (%): 35%
  Population Fragmented Nuclei (%): 15%
  Population Healthy Nuclei (%): 73%
  Population Hoechst High Intensity Objects (%): 4%
  Population Membrane Permeable-Phenotype (%): 0%
  Population Mitochondria Different-Phenotype (%): 38%
  Population Mitotic Cells (%): 64%
  Population Normal (%): 95%
  Population Pyknosed Nuclei (%): 11%
  Population Tubulin-Different-Phenotype (%): 23%
  Total Cell Count: 494
[12]
  Population Apoptotic (%): 43%
  Population Fragmented Nuclei (%): 13%
  Population Hoechst High Intensity Objects (%): 10%
  Population Mitochondria Different-Phenotype (%): 32%
  Population Mitotic Cells (%): 56%
  Population Normal (%): 89%
  Population Pyknosed Nuclei (%): 12%
  Population Tubulin-Different-Phenotype (%): 18%
  Total Cell Count: 392
